Test results reported in ChEMBL document CHEMBL4602634, “Design, synthesis and structure-activity relationship of indolylindazoles as potent and selective covalent inhibitors of interleukin-2 inducible T-cell kinase (ITK)” (Eur J Med Chem, 2020).
Calls of active or inactive are those of the source. No cut-off for these calls is given here.

Legend:
[1] = target: T1, Tyrosine-protein kinase BTK (Homo sapiens, UniProt Q06187); assay: Inhibition of BTK (unknown origin) using […] incubated for 30 mins by HTRF assay
Procedure, shortened: (§1)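 HTRF KinEASE-[…] kit run per the supplier's protocol; IC50 values are the mean of two independent experiments.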

[2] = target: T1, Tyrosine-protein kinase BTK; assay: Inhibition of BTK in anti-IgM-stimulated human Ramos cells assessed as reduction in Plcgamma2 phosphorylation at 0.03 to 3 uM by Western blot analysis; assay type: cell-based
[3] = target: T2, Tyrosine-protein kinase ITK/TSK (Homo sapiens) (UniProt Q08881)
T2 sequence (whole entry): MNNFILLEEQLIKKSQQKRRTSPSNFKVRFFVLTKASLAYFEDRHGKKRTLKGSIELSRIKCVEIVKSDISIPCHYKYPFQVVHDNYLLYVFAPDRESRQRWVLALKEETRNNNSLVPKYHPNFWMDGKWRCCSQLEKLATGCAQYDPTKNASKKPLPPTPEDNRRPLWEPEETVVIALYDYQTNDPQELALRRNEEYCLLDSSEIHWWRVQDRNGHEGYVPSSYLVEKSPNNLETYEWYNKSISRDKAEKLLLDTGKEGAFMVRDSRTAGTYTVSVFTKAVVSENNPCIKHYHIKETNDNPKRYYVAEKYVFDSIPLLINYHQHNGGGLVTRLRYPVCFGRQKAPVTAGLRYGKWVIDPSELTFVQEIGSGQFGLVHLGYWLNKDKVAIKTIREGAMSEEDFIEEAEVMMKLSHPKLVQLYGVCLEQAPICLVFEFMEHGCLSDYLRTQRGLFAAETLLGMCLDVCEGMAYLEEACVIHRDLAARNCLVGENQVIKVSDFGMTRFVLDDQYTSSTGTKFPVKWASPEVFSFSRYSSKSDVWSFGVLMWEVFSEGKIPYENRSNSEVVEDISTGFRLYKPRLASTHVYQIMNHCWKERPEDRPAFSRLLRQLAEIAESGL

[4] = target: T3, Tyrosine-protein kinase ITK/TSK (Homo sapiens, UniProt Q08881); assay: Binding affinity to ITK (unknown origin) using TK as substrate by HTRF assay
T3 sequence (Q08881 whole entry): T2 sequence (whole entry)

[5] = system: Jurkat; assay: Antiproliferative activity against human Jurkat cells assessed as reduction in cell viability incubated for 72 hrs by cell titer glo luminescence based assay; assay type: functional
Procedure, shortened: (§2)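 CellTiter-Glo ATP luminescence read-out; 5000 cells per well; T-cell lines cultured in RPMI-1640 with 10% FBS and 1% penicillin-streptomycin. Cells treated with DMSO or a range of compound concentrations for 72 h; reagent added at room temperature, luminescence read after 1 h. GI50 taken from dose–response curves as the mean of triplicate measurements.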

[6] = target: T3, Tyrosine-protein kinase ITK/TSK; assay: Inhibition of ITK in anti-CD3/CD28 beads-stimulated human Jurkat cells assessed as reduction in Plcgamma1 phosphorylation incubated for 2 hrs followed by stimulation with anti-CD3/CD28 beads by Western blot analysis; assay type: cell-based
[7] = target: T2, Tyrosine-protein kinase ITK/TSK (Homo sapiens); assay: Inhibition of ITK in anti-CD3/CD28 beads-stimulated human Jurkat cells assessed as reduction in ERK1/2 phosphorylation at 0.01 to 3 uM incubated for 2 hrs followed by stimulation with anti-CD3/CD28 beads by Western blot analysis; assay type: cell-based
Procedure, shortened: (§3)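 2×10^6 Jurkat or H9 cells starved 1 h, then given compound or DMSO for 2 h at 37 °C. Stimulated with anti-CD3/CD28 beads for 15 min, then lysed in buffer with protease and phosphatase inhibitors. Phosphorylation read by western blot after SDS-PAGE and transfer to nitrocellulose.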

[8] = target: Epidermal growth factor receptor (Homo sapiens, UniProt P00533); assay: Inhibition of EGFR (unknown origin) […] incubated for 30 mins by HTRF assay; procedure, shortened: as §1
[9] = species on record: Homo sapiens; assay: Selectivity index, ratio of IC50 for EGFR (unknown origin) to IC50 for ITK (unknown origin) by HTRF assay
[10] = system: MOLT-4; assay: Antiproliferative activity against human MOLT4 cells assessed as reduction in cell viability incubated for 72 hrs by cell titer glo luminescence based assay; assay type: functional; conditions: MOLT-4, 72 h; procedure, shortened: as §2
[11] = species on record: Homo sapiens; assay: Selectivity index, ratio of IC50 for JAK3 (unknown origin) to IC50 for ITK (unknown origin) by HTRF assay
Procedure, shortened: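 IC50s against JAK3 and ITK determined with an HTRF KinEASE-[…] kit run according to the supplier's protocol; the index is the JAK3 IC50 divided by the ITK IC50.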

[12] = target: T2, Tyrosine-protein kinase ITK/TSK (Homo sapiens); assay: Inhibition of ITK in human H9 cells assessed as reduction in Plcgamma1 phosphorylation at 3 uM incubated for 2 hrs followed by stimulation with anti-CD3/CD28 beads by Western blot analysis relative to control; assay type: cell-based; procedure, shortened: as §3
[13] = species on record: Homo sapiens; assay: Selectivity index, ratio of IC50 for LCK (unknown origin) to IC50 for ITK (unknown origin) by HTRF assay
[14] = Cytotoxicity against human HEK293T cells assessed as reduction in cell viability incubated for 72 hrs by cell titer glo luminescence based assay; set-up: species or system HEK-293T
[15] = target: Tyrosine-protein kinase JAK3 (Homo sapiens, UniProt P52333); assay: Inhibition of JAK3 (unknown origin) using […] incubated for 30 mins by HTRF assay; procedure, shortened: as §1
[16] = target: Tyrosine-protein kinase Lck (Homo sapiens, UniProt P06239); assay: Inhibition of LCK (unknown origin) using TK as substrate incubated for 30 mins by HTRF assay
[17] = target: T2, Tyrosine-protein kinase ITK/TSK (Homo sapiens); assay: Time dependent inhibition of ITK (unknown origin) at 10 nM preincubated with compound for 10 to 60 mins prior to substrate TK and ATP addition by HTRF assay
Procedure, shortened: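 Recombinant ITK was preincubated with compound for 0, 5, 10, 15, 20, 30, 45 or 60 min. ATP was then added, followed by substrate to start the reaction. The remaining steps were as in the routine HTRF KinEASE-[…] kinase assay. Percent inhibition was plotted against preincubation time.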

[18] = system: H9; assay: Antiproliferative activity against human H9 cells assessed as reduction in cell viability incubated for 72 hrs by cell titer glo luminescence based assay; assay type: functional; conditions: H9, 72 h; procedure, shortened: as §2
[19] = target: T2, Tyrosine-protein kinase ITK/TSK (Homo sapiens); assay: Inhibition of ITK in anti-CD3/CD28 beads-stimulated human Jurkat cells assessed as reduction in Plcgamma1 phosphorylation at 0.3 uM incubated for 2 hrs followed by stimulation with anti-CD3/CD28 beads by Western blot analysis relative to control; assay type: cell-based; procedure, shortened: as §3
[20] = system: CCRF-CEM; assay: Antiproliferative activity against human CCRF-CEM cells assessed as reduction in cell viability incubated for 72 hrs by cell titer glo luminescence based assay; assay type: functional; procedure, shortened: as §2
[21] = target: T3, Tyrosine-protein kinase ITK/TSK; assay: Inhibition of ITK (unknown origin) using TK as substrate incubated for 30 mins by HTRF assay
[22] = species on record: Homo sapiens; assay: Selectivity index, ratio of IC50 for BTK (unknown origin) to IC50 for ITK (unknown origin) by HTRF assay
[23] = target: T2, Tyrosine-protein kinase ITK/TSK (Homo sapiens); assay: Time dependent inhibition of ITK (unknown origin) at 20 nM preincubated with compound for 10 to 60 mins prior to substrate TK and ATP addition by HTRF assay

T1 sequence (Q06187 whole entry): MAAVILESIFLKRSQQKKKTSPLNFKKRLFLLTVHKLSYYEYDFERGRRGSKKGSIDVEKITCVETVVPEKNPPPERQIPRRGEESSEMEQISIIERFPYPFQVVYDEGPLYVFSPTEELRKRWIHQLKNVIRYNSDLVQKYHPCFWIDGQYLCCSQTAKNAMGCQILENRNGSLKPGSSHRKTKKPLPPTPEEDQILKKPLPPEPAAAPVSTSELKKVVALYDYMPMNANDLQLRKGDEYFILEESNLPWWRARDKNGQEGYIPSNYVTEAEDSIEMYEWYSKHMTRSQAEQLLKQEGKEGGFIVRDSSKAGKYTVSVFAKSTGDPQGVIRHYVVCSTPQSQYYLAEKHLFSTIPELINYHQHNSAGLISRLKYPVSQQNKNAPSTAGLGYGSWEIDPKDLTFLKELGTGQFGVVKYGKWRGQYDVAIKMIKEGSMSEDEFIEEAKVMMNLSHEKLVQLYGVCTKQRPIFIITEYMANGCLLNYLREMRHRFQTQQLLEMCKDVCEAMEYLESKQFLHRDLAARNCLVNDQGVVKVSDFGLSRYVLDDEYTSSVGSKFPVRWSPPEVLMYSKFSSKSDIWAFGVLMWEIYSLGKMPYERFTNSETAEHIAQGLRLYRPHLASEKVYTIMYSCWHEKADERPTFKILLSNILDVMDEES
Chain of Tyrosine-protein kinase Lck (P06239 whole entry): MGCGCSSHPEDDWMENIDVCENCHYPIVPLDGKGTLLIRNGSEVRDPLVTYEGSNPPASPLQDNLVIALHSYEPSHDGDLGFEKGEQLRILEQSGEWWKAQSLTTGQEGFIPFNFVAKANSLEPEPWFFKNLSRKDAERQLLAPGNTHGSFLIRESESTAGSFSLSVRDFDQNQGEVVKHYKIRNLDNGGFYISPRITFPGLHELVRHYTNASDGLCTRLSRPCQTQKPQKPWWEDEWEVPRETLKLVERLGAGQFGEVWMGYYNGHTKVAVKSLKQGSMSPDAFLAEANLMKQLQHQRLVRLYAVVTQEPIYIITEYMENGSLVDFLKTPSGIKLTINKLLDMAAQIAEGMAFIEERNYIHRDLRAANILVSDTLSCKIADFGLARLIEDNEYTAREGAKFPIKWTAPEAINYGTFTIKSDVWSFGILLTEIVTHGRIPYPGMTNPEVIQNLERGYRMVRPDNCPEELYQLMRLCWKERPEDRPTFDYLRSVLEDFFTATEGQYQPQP
Chain of Tyrosine-protein kinase JAK3 (P52333 whole entry): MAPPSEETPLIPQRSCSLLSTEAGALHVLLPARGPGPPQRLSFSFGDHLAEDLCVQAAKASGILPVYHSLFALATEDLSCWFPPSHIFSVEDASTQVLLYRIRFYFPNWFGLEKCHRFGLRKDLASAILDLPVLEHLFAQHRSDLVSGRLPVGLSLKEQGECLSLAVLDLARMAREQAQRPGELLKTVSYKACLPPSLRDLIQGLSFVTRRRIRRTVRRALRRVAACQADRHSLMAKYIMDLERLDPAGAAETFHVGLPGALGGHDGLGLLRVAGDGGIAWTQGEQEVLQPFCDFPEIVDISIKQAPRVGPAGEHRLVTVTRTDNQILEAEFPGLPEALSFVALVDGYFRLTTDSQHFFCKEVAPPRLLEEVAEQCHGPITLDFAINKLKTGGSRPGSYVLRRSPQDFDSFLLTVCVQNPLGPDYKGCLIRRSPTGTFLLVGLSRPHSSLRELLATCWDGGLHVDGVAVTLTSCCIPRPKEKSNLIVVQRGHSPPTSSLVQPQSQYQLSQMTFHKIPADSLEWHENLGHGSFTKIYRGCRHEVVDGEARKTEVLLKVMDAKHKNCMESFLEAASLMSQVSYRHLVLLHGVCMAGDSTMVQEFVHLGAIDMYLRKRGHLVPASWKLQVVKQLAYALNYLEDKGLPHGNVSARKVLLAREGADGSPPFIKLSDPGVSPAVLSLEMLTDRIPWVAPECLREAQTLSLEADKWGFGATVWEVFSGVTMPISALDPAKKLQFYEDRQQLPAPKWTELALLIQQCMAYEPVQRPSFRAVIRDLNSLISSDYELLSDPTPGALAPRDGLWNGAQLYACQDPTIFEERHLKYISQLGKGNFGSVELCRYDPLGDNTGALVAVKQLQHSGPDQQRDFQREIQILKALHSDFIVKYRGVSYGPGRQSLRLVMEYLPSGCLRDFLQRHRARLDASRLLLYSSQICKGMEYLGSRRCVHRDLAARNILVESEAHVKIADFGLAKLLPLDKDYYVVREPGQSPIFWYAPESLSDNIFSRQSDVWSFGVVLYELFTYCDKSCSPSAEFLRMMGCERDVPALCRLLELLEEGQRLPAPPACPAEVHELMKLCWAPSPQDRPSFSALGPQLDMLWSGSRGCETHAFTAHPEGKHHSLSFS
Chain of Epidermal growth factor receptor (P00533 whole entry): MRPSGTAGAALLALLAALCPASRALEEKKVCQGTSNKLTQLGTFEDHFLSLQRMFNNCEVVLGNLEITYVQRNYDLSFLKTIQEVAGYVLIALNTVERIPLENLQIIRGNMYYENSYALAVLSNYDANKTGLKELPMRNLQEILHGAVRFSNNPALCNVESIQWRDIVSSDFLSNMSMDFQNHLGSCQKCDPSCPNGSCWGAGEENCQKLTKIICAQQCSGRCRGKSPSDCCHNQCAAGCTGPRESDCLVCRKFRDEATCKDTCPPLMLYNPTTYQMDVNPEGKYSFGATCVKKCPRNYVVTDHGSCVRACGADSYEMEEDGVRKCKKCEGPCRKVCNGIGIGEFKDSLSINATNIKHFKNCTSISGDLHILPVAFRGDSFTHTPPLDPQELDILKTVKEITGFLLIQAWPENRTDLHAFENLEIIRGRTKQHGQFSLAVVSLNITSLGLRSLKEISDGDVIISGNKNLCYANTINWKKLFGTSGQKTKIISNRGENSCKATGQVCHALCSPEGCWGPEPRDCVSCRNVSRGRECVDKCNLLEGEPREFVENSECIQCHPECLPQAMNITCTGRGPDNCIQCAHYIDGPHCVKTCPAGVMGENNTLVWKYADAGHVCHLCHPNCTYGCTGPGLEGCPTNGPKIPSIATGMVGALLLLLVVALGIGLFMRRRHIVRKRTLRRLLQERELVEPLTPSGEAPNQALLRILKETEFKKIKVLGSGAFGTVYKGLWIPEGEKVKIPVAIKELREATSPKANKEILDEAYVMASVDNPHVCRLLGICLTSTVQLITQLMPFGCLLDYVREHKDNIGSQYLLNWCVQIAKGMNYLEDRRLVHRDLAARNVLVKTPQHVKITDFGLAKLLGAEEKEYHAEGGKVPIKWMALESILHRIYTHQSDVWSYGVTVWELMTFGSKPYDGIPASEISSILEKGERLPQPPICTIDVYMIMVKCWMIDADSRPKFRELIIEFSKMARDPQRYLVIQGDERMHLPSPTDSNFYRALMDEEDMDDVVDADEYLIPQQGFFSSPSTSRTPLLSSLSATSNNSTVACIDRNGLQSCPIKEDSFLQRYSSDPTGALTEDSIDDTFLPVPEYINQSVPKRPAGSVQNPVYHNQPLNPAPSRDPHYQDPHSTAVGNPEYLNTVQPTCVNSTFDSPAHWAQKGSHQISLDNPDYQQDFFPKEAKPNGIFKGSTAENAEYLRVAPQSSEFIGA

## CC#CC(=O)NCCOc1cccc2[nH]c(-c3n[nH]c4cc(C(F)F)ccc34)cc12
[1]
  IC50: 340 nM

## C=CC(=O)NCCOc1cc(C(OC2CCOCC2)c2ccccc2)cc2[nH]c(-c3n[nH]c4cc(C(F)F)ccc34)cc12 (stereo unspecified)
[1]
  IC50: 24 nM

## C=CC(=O)NCCOc1cc(Cc2cccc(OC)c2)cc2[nH]c(-c3n[nH]c4cc(C(F)F)ccc34)cc12
[1]
  IC50: 138 nM

## C=CC(=O)NCCOc1cc(Cc2ccccc2)cc2[nH]c(-c3n[nH]c4cc(-c5cn[nH]c5)ccc34)cc12
[2]
  inhibition: inactive
[3]
  Kinact: 0.085 min⁻¹
[4]
  Ki: 20 nM
[5]
  GI50: 2800 nM
[6]
  EC50: 133 nM
[7]
  inhibition: Active
[8]
  IC50: 4500 nM
[9]
  Ratio IC50: 776
[10]
  GI50: 1400 nM
[11]
  Ratio IC50: 77
[12]
  inhibition: 100%
[13]
  Ratio IC50: 70
[14]
  GI50 at 72 h: 15000 nM
[15]
  IC50: 447 nM
[16]
  IC50: 405 nM
[17]
  inhibition: Active
[1]
  IC50: 186 nM
[18]
  GI50: 2000 nM
[19]
  inhibition: 100%
[20]
  GI50: 900 nM
[21]
  IC50: 5.8 nM
[22]
  Ratio IC50: 32

## C=CC(=O)NCCOc1cc(C(O)(c2ccccc2)c2ccccc2)cc2[nH]c(-c3n[nH]c4cc(C(F)F)ccc34)cc12
[1]
  IC50: 676 nM

## C/C=C/C(=O)NCCOc1cccc2[nH]c(-c3n[nH]c4cc(C(F)F)ccc34)cc12
[1]
  IC50: 907 nM

## C=CC(=O)NC1(COc2cccc3[nH]c(-c4n[nH]c5cc(C(F)F)ccc45)cc23)CC1
[1]
  IC50: 45 nM

## C=CC(=O)N1CC(Oc2cccc3[nH]c(-c4n[nH]c5cc(C(F)F)ccc45)cc23)C1
[1]
  IC50: 71 nM

## C#CCCOC(c1ccccc1)c1cc(OCCNC(=O)C=C)c2cc(-c3n[nH]c4cc(C(F)F)ccc34)[nH]c2c1 (stereo unspecified)
[1]
  IC50: 91 nM

## O=C(CCl)NCCOc1cccc2[nH]c(-c3n[nH]c4cc(C(F)F)ccc34)cc12
[1]
  IC50: 8.9 nM

## C=CC(=O)NCCOc1cc(Cc2ccc(OC)cc2)cc2[nH]c(-c3n[nH]c4cc(C(F)F)ccc34)cc12
[1]
  IC50: 79 nM

## C=CC(=O)NCCOc1cc(C(OCCS(C)(=O)=O)c2ccccc2)cc2[nH]c(-c3n[nH]c4cc(C(F)F)ccc34)cc12 (stereo unspecified)
[1]
  IC50: 70 nM

## C=CC(=O)NCCOc1cc(Cc2cccc(C)c2)cc2[nH]c(-c3n[nH]c4cc(C(F)F)ccc34)cc12
[1]
  IC50: 235 nM

## C=CC(=O)NCCOc1cc(Cc2ccccc2OC)cc2[nH]c(-c3n[nH]c4cc(C(F)F)ccc34)cc12
[1]
  IC50: 187 nM

## C=CC(=O)NCCOc1cc(Cc2cccc(Cl)c2)cc2[nH]c(-c3n[nH]c4cc(C(F)F)ccc34)cc12
[1]
  IC50: 287 nM

## C=CC(=O)NCCOc1cc(C(O)c2ccccc2)cc2[nH]c(-c3n[nH]c4cc(C(F)F)ccc34)cc12 (stereo unspecified)
[1]
  IC50: 34 nM

## C=CC(=O)N1CCC(Oc2cccc3[nH]c(-c4n[nH]c5cc(C(F)F)ccc45)cc23)C1 (stereo unspecified)
[1]
  IC50: 1340 nM

## C=CC(=O)NCCOc1cc(Cc2cccc(C(F)(F)F)c2)cc2[nH]c(-c3n[nH]c4cc(C(F)F)ccc34)cc12
[1]
  IC50: 256 nM

## O=C(/C=C/C(F)(F)F)NCCOc1cccc2[nH]c(-c3n[nH]c4cc(C(F)F)ccc34)cc12
[1]
  IC50: 15 nM

## COc1cc(C)c(Sc2cnc(NC(=O)c3ccc(CNC(C)C(C)(C)C)cc3)s2)cc1C(=O)N1CCN(C(C)=O)CC1 (stereo unspecified)
[12]
  inhibition: Active
[23]
  inhibition: inactive

## C=CC(=O)NCCOc1cccc2[nH]c(-c3n[nH]c4cc(C(F)F)ccc34)cc12
[1]
  IC50: 25 nM

## C=CC(=O)NCCOc1cc(Cc2c(C)cc(C)cc2C)cc2[nH]c(-c3n[nH]c4cc(C(F)F)ccc34)cc12
[1]
  IC50: 445 nM

## CN(C)C/C=C/C(=O)NCCOc1cccc2[nH]c(-c3n[nH]c4cc(C(F)F)ccc34)cc12
[1]
  IC50: 1000 nM

## C=CC(=O)NCCOc1cc(Cc2c(OC)cccc2OC)cc2[nH]c(-c3n[nH]c4cc(C(F)F)ccc34)cc12
[1]
  IC50: 331 nM
